Assay results as given in ChEMBL document CHEMBL4368913, “Design, Synthesis, and Biological Evaluation of 6-Substituted Thieno[3,2- d]pyrimidine Analogues as Dual Epidermal Growth Factor Receptor Kinase and Microtubule Inhibitors” (J Med Chem, 2019).
Each block holds one molecule with its values, some of them ahead of it. Calls of active or inactive are those of the source. The rule behind the calls is not given here.

Assays:
RS4-11 = assay: Antiproliferative activity against human RS4:11 cells after 72 hrs by MTT assay; assay type: functional, cell-based; details: RS4-11, 72 h
Method in brief: (§1)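 Cells in medium with 10% FBS, seeded at 8×10^3 per well, 18 h at 37 °C, 5% CO2, then graded compound concentrations (DMSO ≤0.25%) for 72 h. Viability by MTT. […] Mean ± SE of dose-response curves from at least three independent experiments.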

[1] = molecular target: T1, Epidermal growth factor receptor (Homo sapiens, UniProt P00533); assay: Inhibition of wild type EGFR (unknown origin) by bioluminescent ADP-glo kinase assay
T1 sequence (P00533 whole entry): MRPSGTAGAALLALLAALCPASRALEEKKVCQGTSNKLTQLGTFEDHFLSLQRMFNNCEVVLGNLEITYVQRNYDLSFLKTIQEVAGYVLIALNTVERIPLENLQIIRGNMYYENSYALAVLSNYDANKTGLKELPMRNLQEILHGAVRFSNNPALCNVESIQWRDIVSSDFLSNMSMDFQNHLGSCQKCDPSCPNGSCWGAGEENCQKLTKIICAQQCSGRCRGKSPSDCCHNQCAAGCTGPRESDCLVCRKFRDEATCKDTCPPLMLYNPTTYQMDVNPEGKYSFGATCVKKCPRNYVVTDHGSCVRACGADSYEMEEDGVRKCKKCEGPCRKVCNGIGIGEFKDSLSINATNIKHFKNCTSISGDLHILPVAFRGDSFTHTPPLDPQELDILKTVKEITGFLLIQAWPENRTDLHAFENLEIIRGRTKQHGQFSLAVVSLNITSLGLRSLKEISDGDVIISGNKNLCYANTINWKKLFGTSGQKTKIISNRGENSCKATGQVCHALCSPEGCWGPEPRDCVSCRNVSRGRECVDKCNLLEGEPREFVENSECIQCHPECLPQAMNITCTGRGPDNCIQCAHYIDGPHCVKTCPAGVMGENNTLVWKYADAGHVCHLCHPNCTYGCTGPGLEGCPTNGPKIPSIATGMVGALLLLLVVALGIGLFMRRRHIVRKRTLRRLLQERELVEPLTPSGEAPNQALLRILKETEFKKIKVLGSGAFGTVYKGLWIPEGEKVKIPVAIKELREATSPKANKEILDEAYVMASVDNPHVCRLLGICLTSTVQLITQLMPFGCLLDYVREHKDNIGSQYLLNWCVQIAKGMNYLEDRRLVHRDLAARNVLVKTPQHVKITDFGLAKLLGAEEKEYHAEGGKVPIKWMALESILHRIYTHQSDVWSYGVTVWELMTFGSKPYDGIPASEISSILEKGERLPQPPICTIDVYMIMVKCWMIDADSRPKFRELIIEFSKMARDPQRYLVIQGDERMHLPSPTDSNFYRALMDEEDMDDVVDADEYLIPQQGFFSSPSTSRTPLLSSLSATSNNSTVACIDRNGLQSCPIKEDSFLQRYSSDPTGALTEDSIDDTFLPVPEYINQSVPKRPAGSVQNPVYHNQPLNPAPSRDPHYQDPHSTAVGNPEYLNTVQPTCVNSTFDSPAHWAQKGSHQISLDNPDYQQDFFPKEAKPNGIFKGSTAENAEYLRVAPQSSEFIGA

HeLa [2] = assay: Antiproliferative activity against human HeLa cells after 72 hrs by MTT assay; assay type: functional, cell-based
Tubulin = Tubulin (Bos taurus, UniProt Q6B856+Q862L2+Q862F3); assay: Inhibition of bovine brain tubulin polymerization after 20 mins
Method in brief: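 Bovine brain tubulin (10 μM) preincubated with varying compound concentrations in 0.8 M monosodium glutamate, pH 6.6, at 30 °C, then chilled to 0 °C. 0.4 mM GTP added, mixtures warmed to 30 °C, assembly followed by turbidity at 350 nm.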

[3] = molecular target: T2, Vascular endothelial growth factor receptor 2 (Homo sapiens, UniProt P35968); assay: Inhibition of wild type VEGFR2 (unknown origin) by bioluminescent ADP-glo kinase assay
T2 sequence (P35968 whole entry): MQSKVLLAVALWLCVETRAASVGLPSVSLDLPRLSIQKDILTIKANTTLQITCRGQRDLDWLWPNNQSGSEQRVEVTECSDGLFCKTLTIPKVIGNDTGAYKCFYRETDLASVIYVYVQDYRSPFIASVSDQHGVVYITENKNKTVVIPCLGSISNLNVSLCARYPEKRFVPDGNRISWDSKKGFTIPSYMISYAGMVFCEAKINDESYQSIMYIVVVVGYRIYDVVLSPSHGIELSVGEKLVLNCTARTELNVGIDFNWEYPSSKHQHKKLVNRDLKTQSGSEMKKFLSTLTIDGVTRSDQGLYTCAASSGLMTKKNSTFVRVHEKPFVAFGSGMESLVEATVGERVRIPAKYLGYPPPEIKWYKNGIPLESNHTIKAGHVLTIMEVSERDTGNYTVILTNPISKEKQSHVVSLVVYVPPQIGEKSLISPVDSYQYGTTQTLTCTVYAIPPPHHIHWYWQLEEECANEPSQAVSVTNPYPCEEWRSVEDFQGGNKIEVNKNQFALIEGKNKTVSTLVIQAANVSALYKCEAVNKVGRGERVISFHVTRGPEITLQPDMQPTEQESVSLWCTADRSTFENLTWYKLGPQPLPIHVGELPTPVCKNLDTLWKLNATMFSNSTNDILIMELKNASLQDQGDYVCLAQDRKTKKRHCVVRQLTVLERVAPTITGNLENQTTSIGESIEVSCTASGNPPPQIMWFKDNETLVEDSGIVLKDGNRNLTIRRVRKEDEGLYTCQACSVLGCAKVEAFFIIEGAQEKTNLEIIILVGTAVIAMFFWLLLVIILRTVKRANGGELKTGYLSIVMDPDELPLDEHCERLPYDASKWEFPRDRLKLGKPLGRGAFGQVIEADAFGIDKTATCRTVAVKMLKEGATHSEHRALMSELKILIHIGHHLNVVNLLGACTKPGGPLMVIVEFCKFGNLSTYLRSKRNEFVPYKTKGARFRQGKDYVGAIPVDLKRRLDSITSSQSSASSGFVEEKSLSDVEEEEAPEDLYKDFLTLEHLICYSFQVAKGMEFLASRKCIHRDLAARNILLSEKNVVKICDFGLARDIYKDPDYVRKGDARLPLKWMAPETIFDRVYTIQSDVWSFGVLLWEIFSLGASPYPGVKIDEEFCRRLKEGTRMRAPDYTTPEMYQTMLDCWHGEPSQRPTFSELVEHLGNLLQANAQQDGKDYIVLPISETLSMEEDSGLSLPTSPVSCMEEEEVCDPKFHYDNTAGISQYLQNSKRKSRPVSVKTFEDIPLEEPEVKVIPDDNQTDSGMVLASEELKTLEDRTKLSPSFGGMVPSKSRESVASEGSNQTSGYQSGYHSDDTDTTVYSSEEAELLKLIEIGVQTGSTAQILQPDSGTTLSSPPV

HT-29 = assay: Antiproliferative activity against human HT-29 cells after 72 hrs by MTT assay; assay type: functional, cell-based; details: HT-29, 72 h
A549 = assay: Antiproliferative activity against human A549 cells after 72 hrs by MTT assay; assay type: functional, cell-based; details: A549, 72 h
Jurkat [4] = assay: Antiproliferative activity against human Jurkat cells after 72 hrs by MTT assay; assay type: functional, cell-based; method in brief: as §1
HUVEC [5] = assay: Antivascular activity in HUVEC assessed as effect on mesh area at 10 to 100 nM after 1 hr by matrigel assay; assay type: functional, cell-based; details: Homo sapiens
Method in brief: (§2)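 HUVECs (primary cord-derived, passages 1-6), 6×10^4 cells per well on Matrigel, left 6 h to form capillary tubes. Compound at 10 or 100 nM then added for 1 h. Five fields per well photographed at 10x, and network dimensional/topological parameters quantified. Mean ± S.E.M. of three independent experiments.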

HUVEC [6] = assay: Antivascular activity in HUVEC assessed as effect on master junction at 10 to 100 nM after 1 hr by matrigel assay; assay type: functional, cell-based; details: Homo sapiens; method in brief: as §2
[7] = Toxicity in C57BL/6 mouse allografted with mouse B16 cells assessed as body weight loss at 3 to 7.5 mg/kg, ip dosing starting on day 9 post tumor injection administered […] on day 9,11, 13 and 15; assay type: organism-based; details: in vivo
Method in brief: (§3)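 Six-week-old male C57BL/6 mice injected subcutaneously in the dorsolateral flank with 2.5×10^5 BL6-B16 melanoma cells in PBS. Once tumors were palpable, ip dosing every other day on days 9, 11, 13 and 15 at 3 or 7.5 mg/kg in 50 µL DMSO. Vehicle controls; CA-4P 30 mg/kg reference. Tumor volume and body weight tracked; 5 mice/group, mean ± SEM.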

HeLa [8] = assay: Induction of apoptosis in human HeLa cells at 50 nM after 24 to 48 hrs by Annexin V/propidium iodide-double staining-based flow cytometry; assay type: functional, cell-based; details: TDE = time-dependent effect
Method in brief: (§4)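 HeLa or Jurkat cells exposed 24 or 48 h, then double-labelled with annexin-V-FITC and PI and analysed by flow cytometry for phosphatidylserine exposure.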

HUVEC [9] = assay: Antivascular activity in HUVEC assessed as effect on nodes at 10 to 100 nM after 1 hr by matrigel assay; assay type: functional, cell-based; details: Homo sapiens; method in brief: as §2
[10] = molecular target: T1, Epidermal growth factor receptor; assay: Inhibition of EGF-induced EGFR phosphorylation at Y1068 in human HeLa cells at 1 uM pretreated for 6 hrs followed by EGF cells and measured after 15 mins by Western blot analysis; assay type: cell-based
Method in brief: (§5)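 HeLa cells treated 6 h with compound (10-1000 nM) or erlotinib, then stimulated with EGF for 15 min. EGF level is given as 50 ng/mL in the methods and 30 ng/mL in the figure legend. Lysates immunoblotted for total EGFR and phospho-Y1068, with β-actin as loading control.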

HeLa [11] = assay: Induction of cell cycle arrest in human HeLa cells assessed as accumulation at G2/M phase at 25 nM after 24 hrs by propidium iodide-stained flow cytometry; assay type: functional, cell-based
Method in brief: (§6)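 5×10^5 HeLa or Jurkat cells exposed 24 h, then collected, fixed in ice-cold 70% ethanol, treated with lysis buffer containing RNase A and 0.1% Triton X-100, and stained with PI. DNA content by flow cytometry. Mean ± SEM, three independent experiments.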

HeLa [12] = assay: Induction of cell cycle arrest in human HeLa cells assessed as arrest in mitotic phase at 50 nM after 24 hrs by p-histone H3 antibody staining based flow cytometry (reference value: 1.32%); assay type: functional
Tubulin (Bos taurus) = Tubulin (Bos taurus) (UniProt Q6B856+Q862L2+Q862F3); assay: Inhibition of [3H]-colchicine binding to bovine brain tubulin at 1 to 5 uM after 20 mins relative to control
Method in brief: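 Colchicine-binding inhibition in mixtures of 1 μM tubulin, 5 μM [3H]colchicine and test compound at 1 or 5 μM.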

HeLa [13] = assay: Induction of cell cycle arrest in human HeLa cells assessed as arrest in mitotic phase at 100 nM after 24 hrs by p-histone H3 antibody staining based flow cytometry (reference value: 1.32%); assay type: functional
Jurkat [14] = assay: Induction of cell cycle arrest in human Jurkat cells assessed as accumulation at G2/M phase at 25 nM after 24 hrs by propidium iodide-stained flow cytometry; assay type: functional, cell-based; method in brief: as §6
HUVEC [15] = assay: Antivascular activity in HUVEC assessed as effect on total branching length at 10 to 100 nM after 1 hr by matrigel assay; assay type: functional, cell-based; details: Homo sapiens; method in brief: as §2
[16] = Cytotoxicity against HUVEC assessed as inhibition of cell growth; assay type: cell-based; details: human, HUVEC cells
B16 [17] = assay: Antiproliferative activity against mouse B16 cells after 72 hrs by MTT assay; assay type: functional, cell-based; details: B16, 72 h
HUVEC [18] = assay: Antivascular activity in HUVEC assessed as effect on number of meshes at 10 to 100 nM after 1 hr by matrigel assay; assay type: functional, cell-based; details: Homo sapiens; method in brief: as §2
HeLa [19] = assay: Induction of ROS generation in human HeLa cells at 50 nM after 12 hrs by 2,7-dichlorodihydrofluorescein diacetate-staining based flow cytometry; assay type: functional, cell-based
Method in brief: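 HeLa cells exposed 3, 6, 12 or 24 h to 50, 100 or 250 nM, then stained with JC-1 for mitochondrial potential or H2-DCFDA for ROS. Analysed by flow cytometry.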

B16 [20] = assay: Antitumor activity against mouse B16 cells allografted in C57BL/6 mouse assessed as reduction in tumor burden at 3 mg/kg, ip dosing starting on day 9 post tumor injection administered […] on day 9,11, 13 and 15 relative to control; assay type: functional; set-up: scale not given: the % may be the effect or the level left; method in brief: as §3
HUVEC [21] = assay: Antivascular activity in HUVEC assessed as effect on segment length at 10 to 100 nM after 1 hr by matrigel assay; assay type: functional, cell-based; details: Homo sapiens; method in brief: as §2
[22] = molecular target: T1, Epidermal growth factor receptor; assay: Inhibition of EGF-induced EGFR phosphorylation at Y1068 in human HeLa cells pretreated for 6 hrs followed by EGF cells and measured after 15 mins by Western blot analysis; assay type: cell-based; method in brief: as §5
B16 [23] = assay: Antitumor activity against mouse B16 cells allografted in C57BL/6 mouse assessed as reduction in tumor burden at 7.5 mg/kg, ip dosing starting on day 9 post tumor injection administered […] on day 9,11, 13 and 15 relative to control; assay type: functional; set-up: scale not given: the % may be the effect or the level left; method in brief: as §3
HeLa [24] = assay: Induction of apoptosis in human HeLa cells assessed as decrease in bcl2 expression at 50 to 100 nM after 24 to 48 hrs by Western blot analysis; assay type: functional, cell-based
Method in brief: (§7)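 HeLa cells incubated with compound at indicated concentrations and times, then washed in ice-cold PBS and lysed 30 min on ice. 10 µg protein per lane run on SDS-PAGE, transferred to PVDF and blocked overnight at 4 °C in 5% BSA. Probed 2 h at room temperature for PARP, Mcl-1 or Bcl-2, detected by ECL, and reprobed for β-actin as loading control.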

HeLa [25] = assay: Induction of apoptosis in human HeLa cells assessed as decrease in […] expression at 50 to 100 nM after 24 to 48 hrs by Western blot analysis; assay type: functional, cell-based; method in brief: as §7
Jurkat [26] = assay: Induction of apoptosis in human Jurkat cells at 50 nM after 24 to 48 hrs by Annexin V/propidium iodide-double staining-based flow cytometry; assay type: functional, cell-based; details: TDE = time-dependent effect; method in brief: as §4
[27] = molecular target: T2, Vascular endothelial growth factor receptor 2; assay: Inhibition of VEGFR2 (unknown origin)

Compound: COc1cc(Nc2ncnc3cc(-c4cccs4)sc23)cc(OC)c1OC
IC50 (RS4-11): 360 nM
IC50 [1]: 2.5 nM
IC50 (HeLa [2]): 1700 nM
IC50 (Tubulin): 18000 nM
IC50 [3]: > 1000 nM
IC50 (HT-29): 210 nM
IC50 (A549): 5100 nM
IC50 (Jurkat [4]): 80 nM

Compound: COc1cc(Nc2ncnc3cc(-c4ccccc4)sc23)cc(OC)c1OC
IC50 (RS4-11): 260 nM
IC50 [1]: 23 nM
IC50 (HeLa [2]): 170 nM
IC50 (Tubulin): 10000 nM
IC50 [3]: > 1000 nM
IC50 (HT-29): 350 nM
IC50 (A549): 2300 nM
IC50 (Jurkat [4]): 10 nM

Compound: COc1cc(Nc2ncnc3cc(-c4ccc(F)cc4)sc23)cc(OC)c1OC
IC50 (RS4-11): 1900 nM
IC50 (HeLa [2]): 450 nM
IC50 (HT-29): 1900 nM
IC50 (A549): 13500 nM
IC50 (Jurkat [4]): 260 nM

Compound: Cc1cc2cc(Nc3ncnc4cc(-c5ccccc5)sc34)ccc2[nH]1
IC50 [27]: 140 nM

Compound: c1ccc(-c2cc3ncnc(Nc4ccc5[nH]ccc5c4)c3s2)cc1
IC50 [27]: 80 nM

Further molecules by falling IC50 (RS4-11), results first:

IC50 (RS4-11): 170 nM
IC50 [1]: 10 nM
IC50 (HeLa [2]): 280 nM
IC50 (Tubulin): 2500 nM
inhibition (Tubulin (Bos taurus)): 35%
IC50 [3]: > 1000 nM
IC50 (HT-29): 250 nM
IC50 (A549): 770 nM
IC50 (Jurkat [4]): 300 nM
Compound: COc1cc(Nc2ncnc3cc(-c4ccc(I)cc4)sc23)cc(OC)c1OC

IC50 (RS4-11): 2 nM
IC50 [1]: 30 nM
IC50 (HeLa [2]): 1 nM
inhibition [10]: Active
IC50 (Tubulin): 710 nM
inhibition (Tubulin (Bos taurus)): 76%
IC50 (B16 [17]): 23.4 nM
IC50 [3]: > 1000 nM
IC50 (HT-29): 20 nM
IC50 (A549): 19 nM
inhibition [22]: Dose-dependent effect
IC50 (Jurkat [4]): 1 nM
Compound: COc1cc(Nc2ncnc3cc(-c4ccc(C)cc4)sc23)cc(OC)c1OC
Activity (HUVEC [5]): Active
Activity (HUVEC [6]): Active
Activity [7]: Non-Toxic
Activity (HeLa [8]): Tde
Activity (HUVEC [9]): Active
Activity (HeLa [11]): Active
Activity (HeLa [12]): 36.8 - 38%
Activity (HeLa [13]): 49.4 - 50%
Activity (Jurkat [14]): Active
Activity (HUVEC [15]): Active
GI50 [16]: 56 nM
Activity (HUVEC [18]): Active
Activity (HeLa [19]): Active
Activity (B16 [20]): 28%
Activity (HUVEC [21]): Active
Activity (B16 [23]): 52.5%
Activity (HeLa [24]): Active
Activity (HeLa [25]): Active
Activity (Jurkat [26]): Tde
